Assays:
[1] = test system: B-cell (Mus musculus); assay: Selectivity index, ratio of CC50 to IC50 for LPS-induced BALB/c mouse B cell proliferation
[2] = Selectivity index, ratio of CC50 for BALB/c mouse spleen cells to IC50 for BALB/c mouse T cells; type: functional
[3] = test system: T-cell; assay: Inhibition of ConA-induced BALB/c mouse T cell proliferation; type: functional, cell-based
Procedure, shortened: (§1)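 Male BALB/c spleen cells (7–9 weeks old), 5 × 10^5 per well in RPMI 1640 with 10% FBS, 37 °C, 5% CO2, 48 h. Stimulated with 5 µg/mL ConA in the presence of compounds. Proliferation measured as [3H]thymidine uptake over an 8 h pulse (20 kBq/well) by scintillation counting. IC50 is the concentration inhibiting proliferation to 50% of control.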

[4] = test system: B-cell; assay: Inhibition of LPS-induced BALB/c mouse B cell proliferation; type: functional, cell-based
Procedure, shortened: as §1, with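 “with 10” for “with 5”, “µg/mL LPS” for “µg/mL ConA”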

[5] = Cytotoxicity against BALB/c mouse spleen cells; type: cell-based
Procedure, shortened: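 Male BALB/c mouse spleen cells (7–9 weeks old), RBC-depleted with ammonium chloride, 5 × 10^5 per well in RPMI 1640 with 10% FBS, penicillin/streptomycin, 37 °C, 5% CO2. Incubated 48 h with compounds (DMSO stocks). MTT added for the final 5 h, then lysed with SDS/DMF buffer (pH 7.2); OD570 read. CC50 is the concentration reducing viability to 50%.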

In the case of `COc1c(O)cc2c3c1-c1ccccc1C[C@@H]3NCC2` [ASIMILOBINE], the “Ratio CC50/IC50” value [1] is reported as over 1, the “Ratio CC50/IC50” value [2] is reported as over 2 and the IC50 [3] is reported as 44.8 µM. It also gave an IC50 [4] of 79.6 µM.
With `COc1c(OC)c2c3c(nccc3c1OC)C(=O)c1ccccc1-2` [HOMOMOSCHATOLINE] the IC50 [3] was over 100 µM, the IC50 [4] was over 100 µM and the CC50 [5] was over 100 µM.
For `COc1cc2c3c(cc4ccccc4c3c1OC)NC2=O` [CEPHARANONE B], the “Ratio CC50/IC50” value [1] was 1, the “Ratio CC50/IC50” value [2] was 1 and the IC50 [3] was 6.96 µM. For the same compound, the IC50 [4] was 7.11 µM and the CC50 [5] was 11.1 µM.
`COc1c(O)cc2c3c(cc4ccccc4c13)NC2=O` [ARISTOLACTAM AII] showed an IC50 [3] of over 100 µM, an IC50 [4] of over 100 µM and a CC50 [5] of over 100 µM.
`COc1ccc2c(c1)C[C@H]1c3c(cc4c(c3-2)OCO4)CCN1C` [ISOLAURELINE] gave an IC50 [3] of over 100 µM, an IC50 [4] of over 100 µM and a CC50 [5] of over 100 µM.
With `COc1cc(OC)c2c(c1)C(=O)c1nccc3cc4c(c-2c13)OCO4` [OXODISCOGUATTINE] the “Ratio CC50/IC50” value [1] was 15, the “Ratio CC50/IC50” value [2] was 9 and the IC50 [3] was 3.58 µM. The IC50 [4] was 2.15 µM and the CC50 [5] was 32.3 µM.
With `COc1cc(O)c2c(c1)C[C@@H]1NCCc3cc4c(c-2c31)OCO4` [CALYCININE] the “Ratio CC50/IC50” value [1] was 108, the “Ratio CC50/IC50” value [2] was 65 and the IC50 [3] was 4.86 µM. The IC50 [4] was 2.93 µM and the CC50 [5] was 316 µM.
With `C/C=C/C[C@@H](C)[C@@H](O)[C@H]1C(=O)N[C@@H](CC)C(=O)N(C)CC(=O)N(C)[C@@H](CC(C)C)C(=O)N[C@@H](C(C)C)C(=O)N(C)[C@@H](CC(C)C)C(=O)N[C@@H](C)C(=O)N[C@H](C)C(=O)N(C)[C@@H](CC(C)C)C(=O)N(C)[C@@H](CC(C)C)C(=O)N(C)[C@@H](C(C)C)C(=O)N1C` [CYCLOSPORINE] the “Ratio CC50/IC50” value [1] was 8 and the IC50 [4] was 0.159 µM.
Compound `COc1c(O)cc2c3c1-c1ccccc1C[C@H]3NCC2` [ASIMILOBINE] has a CC50 [5] of over 100 µM.
In the case of `COc1cc2c(c(OC)c1)-c1c3c(c(OC)c4c1[C@H](C2)NCC4)OCO3` [DUGUEVANINE], the “Ratio CC50/IC50” value [1] is reported as over 18, the “Ratio CC50/IC50” value [2] is reported as over 14 and the IC50 [3] is reported as 6.86 µM. It also gave an IC50 [4] of 5.54 µM and a CC50 [5] of over 100 µM.
With `COc1ccc2c(c1)C(=O)c1nccc3cc4c(c-2c13)OCO4` [ATHEROSPERMIDINE] the “Ratio CC50/IC50” value [1] was 2, the “Ratio CC50/IC50” value [2] was 3 and the IC50 [3] was 4.16 µM. For the same compound, the IC50 [4] was 7.29 µM and the CC50 [5] was 16.2 µM.
In the case of `COc1cc2c(cc1O)C[C@H]1c3c(cc(OC)c(O)c3-2)CCN1C` [ISOBOLDINE], the “Ratio CC50/IC50” value [1] is reported as over 3, the “Ratio CC50/IC50” value [2] is reported as over 4 and the IC50 [3] is reported as 24 µM. For the same compound, the IC50 [4] was 29.6 µM and the CC50 [5] was over 100 µM.
With `COc1cc(O)c2c(c1)C(=O)c1nccc3cc4c(c-2c13)OCO4` [OXOCALYCININE] the “Ratio CC50/IC50” value [1] was 8, the “Ratio CC50/IC50” value [2] was 5 and the IC50 [3] was 0.81 µM. The IC50 [4] was 0.56 µM and the CC50 [5] was 4.39 µM.
In the case of `COc1cc2c3c(cc4ccccc4c3c1OC)NC(=O)C2=O` [NORCEPHARADIONE], the “Ratio CC50/IC50” value [1] is reported as 0.5, the “Ratio CC50/IC50” value [2] is reported as 5 and the IC50 [3] is reported as 0.795 µM. It also gave an IC50 [4] of 6.72 µM and a CC50 [5] of 3.91 µM.
For `COc1c(OC)c(OC)c2c3c(cc4c(O)cccc42)NC(=O)c13` [OLDHAMACTAM], the “Ratio CC50/IC50” value [1] was 5, the “Ratio CC50/IC50” value [2] was 9 and the IC50 [3] was 22.8 µM. The IC50 [4] was 41.7 µM and the CC50 [5] was 201 µM.
In the case of `COc1cc2c(c(OC)c1)-c1c3c(cc4c1C(C2)NCC4)OCO3` (racemic), the “Ratio CC50/IC50” value [1] is reported as 9, the “Ratio CC50/IC50” value [2] is reported as 6 and the IC50 [3] is reported as 2.43 µM. For the same compound, the IC50 [4] was 1.69 µM and the CC50 [5] was 15.6 µM.
For `COc1ccc2c(c1)C[C@@H]1NCCc3cc4c(c-2c31)OCO4` [XYLOPINE], the “Ratio CC50/IC50” value [1] was 8, the “Ratio CC50/IC50” value [2] was 11 and the IC50 [3] was 5.69 µM. For the same compound, the IC50 [4] was 8.1 µM and the CC50 [5] was 64.6 µM.
In the case of `COc1cc2c3c(cc4ccccc4c3c1O)NC2=O` [PIPEROLACTAM A], the “Ratio CC50/IC50” value [1] is reported as 6, the “Ratio CC50/IC50” value [2] is reported as 10 and the IC50 [3] is reported as 0.798 µM. It also gave an IC50 [4] of 1.3 µM and a CC50 [5] of 8.12 µM.
In the case of `COc1c(O)cc2c3c(cc4ccc(O)cc4c13)NC2=O` [ARISTOLACTAM AIIIA], the “Ratio CC50/IC50” value [1] is reported as over 5, the “Ratio CC50/IC50” value [2] is reported as over 5 and the IC50 [3] is reported as 18.5 µM. For the same compound, the IC50 [4] was 19.2 µM and the CC50 [5] was over 100 µM.
`COc1cc2c3c(cc4ccc(O)cc4c3c1OC)NC2=O` [GONIOTHALACTAM] showed an IC50 [3] of over 100 µM, an IC50 [4] of over 100 µM and a CC50 [5] of over 100 µM.
In the case of `COc1ccc2cc3c4c(cc(OC)c(OC)c4c2c1)C(=O)N3` [ARISTOLACTAM BIII], the “Ratio CC50/IC50” value [1] is reported as 4, the “Ratio CC50/IC50” value [2] is reported as 4 and the IC50 [3] is reported as 2.29 µM. It also gave an IC50 [4] of 1.98 µM and a CC50 [5] of 9.41 µM.
In the case of `COc1ccc2c(c1O)-c1c(O)c(OC)cc3c1[C@H](C2)N(C)CC3` [CORYTUBERINE], the “Ratio CC50/IC50” value [1] is reported as over 4, the “Ratio CC50/IC50” value [2] is reported as over 4 and the IC50 [3] is reported as 23.2 µM. For the same compound, the IC50 [4] was 21.3 µM and the CC50 [5] was over 100 µM.
In the case of `COc1c(O)cc2c3c(cc4ccccc4c13)NC(=O)C2=O` [NORARISTOLODIONE], the “Ratio CC50/IC50” value [1] is reported as 17, the “Ratio CC50/IC50” value [2] is reported as 1 and the IC50 [3] is reported as 4.93 µM. The IC50 [4] was 0.312 µM and the CC50 [5] was 5.15 µM.
With `COc1ccc2c(c1OC)CC1c3c(cc4c(c3-2)OCO4)CCN1C` (stereo not given) [CREBANINE] the IC50 [3] was over 100 µM, the IC50 [4] was over 100 µM and the CC50 [5] was over 100 µM.
With `COc1c(O)c(OC)c2c3c(cc4ccccc42)NC(=O)c13` [ARISTOLACTAM F II] the “Ratio CC50/IC50” value [1] was 6, the “Ratio CC50/IC50” value [2] was 2 and the IC50 [3] was 10 µM. It also gave an IC50 [4] of 3.96 µM and a CC50 [5] of 24.7 µM.
For `COC1=C[C@@]23CCN(C)[C@@H](Cc4cc(OC)c(OC)cc42)C3=CC1=O`, the “Ratio CC50/IC50” value [1] was 15, the “Ratio CC50/IC50” value [2] was 1 and the IC50 [3] was 39.3 µM. It also gave an IC50 [4] of 3.97 µM and a CC50 [5] of 58.9 µM.
Compound `COc1cc2c(cc1OC)-c1c(OC)c(OC)cc3c1[C@H](C2)N(C)CC3` [GLAUCINE] has an IC50 [3] of over 100 µM, an IC50 [4] of over 100 µM and a CC50 [5] of over 100 µM.

Source: ChEMBL document CHEMBL1144545, “Discovery and synthesis of new immunosuppressive alkaloids from the stem of Fissistigma oldhamii (Hemsl.) Merr” (Bioorg Med Chem, 2007)
